One assay addresses Adenosine receptor A2a (Homo sapiens, UniProt P29274). The assay can be described thus: Displacement of [3H]NECA from human recombinant adenosine A2A receptor expressed in CHO cells. In kind it is cell-based. Put shortly: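 Competition binding with [3H]NECA at 30 nM on stably transfected CHO cells. Nonspecific binding defined with 1 mM theophylline. Dissociation constants (Ki) obtained by nonlinear curve fitting.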

Assay [1] has as its target T1, Adenosine receptor A3 (Homo sapiens) (UniProt P0DMS8).
T1 sequence (whole entry): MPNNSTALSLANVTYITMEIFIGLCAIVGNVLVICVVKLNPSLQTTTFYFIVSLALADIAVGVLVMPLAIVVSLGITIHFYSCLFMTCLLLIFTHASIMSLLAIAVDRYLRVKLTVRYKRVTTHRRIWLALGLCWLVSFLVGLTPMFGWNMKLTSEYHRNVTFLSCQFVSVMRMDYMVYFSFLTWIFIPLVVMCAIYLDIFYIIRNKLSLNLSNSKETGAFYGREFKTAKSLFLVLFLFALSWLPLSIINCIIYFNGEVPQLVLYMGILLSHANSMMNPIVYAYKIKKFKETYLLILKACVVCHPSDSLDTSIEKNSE
As to the kind of experiment: Activity at human adenosine A3 receptor assessed as inhibition of forskolin-stimulated cAMP production in CHO cells. It counts as functional, cell-based. Also noted: concentration or dose not given beside the values.

Another assay concerns the target T2, Adenosine receptor A3 (Homo sapiens, UniProt P0DMS8).
T2 sequence (P0DMS8 whole entry): T1 sequence (whole entry)
As to the kind of experiment: Displacement of [3H]NECA from human recombinant adenosine A3 receptor expressed in CHO cells. It counts as cell-based. A digest of the protocol:
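[3H]NECA used at 10 nM as radioligand in competition experiments, stably transfected CHO cells. Nonspecific binding defined with 1 mM theophylline. Ki from nonlinear curve fitting.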
Background: Loss of bound radioactivity is the signal in a displacement assay; it reports binding, not function.

The next assay deals with T3, Adenosine receptor A1 (Homo sapiens, UniProt P30542).
T3 sequence (P30542 whole entry): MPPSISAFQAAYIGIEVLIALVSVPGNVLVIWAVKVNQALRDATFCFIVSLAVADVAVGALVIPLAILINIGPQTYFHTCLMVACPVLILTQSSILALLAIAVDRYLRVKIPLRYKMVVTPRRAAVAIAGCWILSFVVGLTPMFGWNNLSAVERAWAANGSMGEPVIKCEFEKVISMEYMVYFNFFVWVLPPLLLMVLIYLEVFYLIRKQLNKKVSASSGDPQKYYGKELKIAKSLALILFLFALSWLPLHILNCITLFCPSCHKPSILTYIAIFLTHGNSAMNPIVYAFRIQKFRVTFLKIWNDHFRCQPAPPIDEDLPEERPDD
As to the kind of experiment: Displacement of [3H]CCPA from human recombinant adenosine A1 receptor expressed in CHO cells. In kind it is cell-based.

The target of assay [2] is Adenosine receptors; A1 & A3 (Homo sapiens) (UniProt P30542+P0DMS8). The assay can be described thus: Selectivity for human adenosine A3 receptor over human adenosine A1 receptor. It counts as protein assay.
For assay [3], the target named is Adenosine receptors; A2a & A3 (Homo sapiens) (UniProt P0DMS8+P29274). The assay can be described thus: Selectivity for human adenosine A3 receptor over human adenosine A2A receptor. In kind it is protein assay.

Adenosine receptor A2a, sequence (P29274 whole entry): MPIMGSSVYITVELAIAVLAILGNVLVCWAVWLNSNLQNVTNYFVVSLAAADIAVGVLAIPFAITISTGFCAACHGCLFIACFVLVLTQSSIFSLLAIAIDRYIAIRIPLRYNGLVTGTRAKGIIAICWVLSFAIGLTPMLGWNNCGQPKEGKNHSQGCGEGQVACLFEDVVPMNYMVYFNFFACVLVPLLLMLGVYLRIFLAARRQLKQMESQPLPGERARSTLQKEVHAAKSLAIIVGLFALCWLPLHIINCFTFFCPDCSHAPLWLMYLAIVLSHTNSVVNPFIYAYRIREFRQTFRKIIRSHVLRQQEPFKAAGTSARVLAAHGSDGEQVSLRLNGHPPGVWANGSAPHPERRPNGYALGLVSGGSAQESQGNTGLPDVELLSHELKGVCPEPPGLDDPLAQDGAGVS

As for `CONc1nc(C#Cc2ccccc2)nc2c1ncn2[C@@H]1O[C@@H](CO)[C@@H](O)[C@H]1O`, the Ki – broadly, the equilibrium dissociation constant of an inhibitor or competing ligand from its target – was 4.29 µM at Adenosine receptor A2a, 0.0038 µM on Adenosine receptor A3 and 1.21 µM at Adenosine receptor A1. Also, the Activity in assay [1] came to 81%. Besides, the Ratio Ki in assay [2] came to 318; in assay [3] it was 1100.
For the compound `CNC(=O)[C@H]1O[C@@H](n2cnc3c(NOC)nc(C#Cc4ccccc4)nc32)[C@H](O)[C@@H]1O`, the Ki was 16.3 µM at Adenosine receptor A2a, 0.0019 µM at Adenosine receptor A3 and 9.14 µM on Adenosine receptor A1. Also, the Activity in assay [1] worked out at 38%. Also, the Ratio Ki in assay [2] came to 4800; in assay [3] it was 8600.
Regarding `CNC(=O)[C@H]1O[C@@H](n2cnc3c(NOC)nc(C#Cc4ccccn4)nc32)[C@H](O)[C@@H]1O`, the inhibition constant (Ki) on Adenosine receptor A2a was found to be 18 µM; at Adenosine receptor A3, 0.0011 µM; on Adenosine receptor A1, 3.99 µM. Moreover, the Activity in assay [1] worked out at 34%. The Ratio Ki in assay [2] stood at 3600; in assay [3], 16400.
`CONc1nc(C#Cc2ccccn2)nc2c1ncn2[C@@H]1O[C@H](CO)[C@@H](O)[C@H]1O`: the Ki on Adenosine receptor A2a was 2.96 µM; at Adenosine receptor A3, 0.0023 µM; on Adenosine receptor A1, 0.437 µM. The Activity in assay [1] is 94%. Further, the Ratio Ki in assay [2] turned out to be 190; in assay [3], 1300.

(Values after ChEMBL document CHEMBL1142938 (J Med Chem, 2007).)
